ChEMBL document CHEMBL2413015, “Synthesis, evaluation and molecular dynamics study of some new 4-aminopyridine semicarbazones as an antiamnesic and cognition enhancing agents” (Bioorg Med Chem, 2013)

Columns and labels:
[1] = test system: Rattus norvegicus; assay: Activity at AChE in Charles Foster rat hippocampus assessed as substrate hydrolyzed per mg of protein at 10 mg/kg, po for 8 days by Ellman's method (reference value: 47.50 +/- 0.84 mol/min); assay type: functional
[2] = biological target: T1, Acetylcholinesterase (Electrophorus electricus, UniProt O42275); assay: Inhibition of electric eel AChE using acetylthiocholine iodide as substrate preincubated for 20 mins prior to substrate addition by Ellman's method
T1 sequence (O42275 whole entry): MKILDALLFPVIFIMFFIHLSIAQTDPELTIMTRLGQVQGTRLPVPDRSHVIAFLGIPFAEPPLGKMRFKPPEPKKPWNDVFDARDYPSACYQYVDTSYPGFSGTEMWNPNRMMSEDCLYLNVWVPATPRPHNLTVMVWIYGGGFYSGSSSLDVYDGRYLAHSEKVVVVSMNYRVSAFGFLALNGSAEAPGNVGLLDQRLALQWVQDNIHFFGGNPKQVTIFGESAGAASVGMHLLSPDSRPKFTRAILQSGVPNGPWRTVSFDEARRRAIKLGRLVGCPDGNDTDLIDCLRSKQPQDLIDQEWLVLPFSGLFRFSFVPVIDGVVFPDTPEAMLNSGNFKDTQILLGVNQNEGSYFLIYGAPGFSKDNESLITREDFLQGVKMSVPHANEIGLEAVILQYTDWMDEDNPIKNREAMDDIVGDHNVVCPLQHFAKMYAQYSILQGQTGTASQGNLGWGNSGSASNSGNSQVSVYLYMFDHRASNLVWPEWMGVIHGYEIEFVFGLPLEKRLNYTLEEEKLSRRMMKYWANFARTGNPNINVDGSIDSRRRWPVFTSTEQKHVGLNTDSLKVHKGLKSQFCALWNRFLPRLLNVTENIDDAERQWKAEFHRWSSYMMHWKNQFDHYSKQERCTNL

[3] = test system: Rattus norvegicus; assay: Cognitive enhancing effect in po dosed Wistar rat assessed as reversal of learning impairment measured as transfer latency administered for 8 days by elevated plus maze test; assay type: functional, organism-based
Outline: (§1)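 Oral dosing at 5 or 10 mg/kg for 8 days, suspended in 0.3% carboxymethyl cellulose; vehicle-treated controls. Transfer latency on elevated plus maze measured on first and second days of exposure (treatment days 7 and 8). Mean ± SEM, n = 6, one-way ANOVA versus vehicle control.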

[4] = test system: Rattus norvegicus; assay: Activity at AChE in Charles Foster rat hippocampus assessed as substrate hydrolyzed per mg of protein at 5 mg/kg, po for 8 days by Ellman's method (reference value: 47.50 +/- 0.84 mol/min); assay type: functional
[5] = test system: Rattus norvegicus; assay: Activity at AChE in Charles Foster rat hypothalamus assessed as substrate hydrolyzed per mg of protein at 5 mg/kg, po for 8 days by Ellman's method (reference value: 40.50 +/- 0.76 mol/min); assay type: functional
[6] = test system: Rattus norvegicus; assay: Activity at AChE in Charles Foster rat hypothalamus assessed as substrate hydrolyzed per mg of protein at 10 mg/kg, po for 8 days by Ellman's method (reference value: 40.50 +/- 0.76 mol/min); assay type: functional
[7] = test system: Rattus norvegicus; assay: Toxicity in albino rat assessed as mortality upto 100 mg/kg after 30 mins to 48 hrs; assay type: organism-based; parameters: dose 100 mg/kg; conditions: in vivo
Outline: (§2)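 Acute toxicity followed OECD guidelines. Nulliparous, non-pregnant female albino rats (120–150 g) were fasted overnight with water ad libitum. Graded oral doses up to 100 mg/kg were given in 0.3% carboxymethyl cellulose. Rats were observed continuously for 30 min, at 2 h and up to 48 h for behavioural or autonomic changes, tremors, convulsions, salivation, diarrhoea, sleep, lacrimation, cardiovascular signs, feeding and mortality.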

[8] = test system: Rattus norvegicus; assay: Cognitive enhancing effect in Wistar rat assessed as reversal of learning impairment measured as transfer latency at 10 mg/kg, po for 8 days measured on second day of test by elevated plus maze test (reference value: 66.824 +/- 0.47 seconds); assay type: functional; outline: as §1
[9] = test system: Rattus norvegicus; assay: Cognitive enhancing effect in Wistar rat assessed as reversal of learning impairment measured as transfer latency at 5 mg/kg, po for 8 days measured on first day of test by elevated plus maze test (reference value: 70.846 +/- 0.76 seconds); assay type: functional; outline: as §1
[10] = test system: Rattus norvegicus; assay: Cognitive enhancing effect in Wistar rat assessed as reversal of learning impairment measured as transfer latency at 10 mg/kg, po for 8 days measured on first day of test by elevated plus maze test (reference value: 70.846 +/- 0.76 seconds); assay type: functional; outline: as §1
[11] = test system: Rattus norvegicus; assay: Cognitive enhancing effect in Wistar rat assessed as reversal of learning impairment measured as transfer latency at 5 mg/kg, po for 8 days measured on second day of test by elevated plus maze test (reference value: 66.824 +/- 0.47 seconds); assay type: functional; outline: as §1
[12] = test system: Rattus norvegicus; assay: (§3) Cognitive enhancing effect in Charles Foster rat assessed as reversal of scopolamine-induced amnesia measured as transfer latency at 5 mg/kg, po for 8 days administered 1 hr prior to scopolamine-challenge on day 7 measured on same day by elevated plus maze test (reference value: 67.83 +/- 0.94 seconds); assay type: functional
[13] = test system: Rattus norvegicus; assay: Cognitive enhancing effect in Charles Foster rat assessed as reversal of scopolamine-induced amnesia measured as transfer latency at 10 mg/kg, po for 8 days administered 1 hr prior to scopolamine-challenge on day 7 measured on day 8 by elevated plus maze test (reference value: 62.17 +/- 0.47 seconds); assay type: functional
[14] = test system: Rattus norvegicus; assay: Toxicity in albino rat assessed as change in normal behavioral response upto 100 mg/kg after 30 mins to 48 hrs; assay type: organism-based; parameters: dose 100 mg/kg; conditions: in vivo; outline: as §2
[15] = test system: Rattus norvegicus; assay: Cognitive enhancing effect in Charles Foster rat assessed as reversal of scopolamine-induced amnesia measured as transfer latency at 5 mg/kg, po for 8 days administered 1 hr prior to scopolamine-challenge on day 7 measured on day 8 by elevated plus maze test (reference value: 62.17 +/- 0.47 seconds); assay type: functional
[16] = test system: Rattus norvegicus; assay: as §3, with “10” for “5”; assay type: functional
[17] = test system: Rattus norvegicus; assay: Activity at AChE in Charles Foster rat prefrontal cortex assessed as substrate hydrolyzed per mg of protein at 10 mg/kg, po for 8 days by Ellman's method (reference value: 45.83 +/- 0.94 mol/min); assay type: functional
[18] = test system: Rattus norvegicus; assay: Activity at AChE in Charles Foster rat prefrontal cortex assessed as substrate hydrolyzed per mg of protein at 5 mg/kg, po for 8 days by Ellman's method (reference value: 45.83 +/- 0.94 mol/min); assay type: functional
[19] = biological target: T2, Cholinesterase (Homo sapiens, UniProt P06276); assay: Inhibition of human serum BChE using butyrylthiocholine iodide as substrate preincubated for 20 mins prior to substrate addition by Ellman's method
T2 sequence (P06276 whole entry): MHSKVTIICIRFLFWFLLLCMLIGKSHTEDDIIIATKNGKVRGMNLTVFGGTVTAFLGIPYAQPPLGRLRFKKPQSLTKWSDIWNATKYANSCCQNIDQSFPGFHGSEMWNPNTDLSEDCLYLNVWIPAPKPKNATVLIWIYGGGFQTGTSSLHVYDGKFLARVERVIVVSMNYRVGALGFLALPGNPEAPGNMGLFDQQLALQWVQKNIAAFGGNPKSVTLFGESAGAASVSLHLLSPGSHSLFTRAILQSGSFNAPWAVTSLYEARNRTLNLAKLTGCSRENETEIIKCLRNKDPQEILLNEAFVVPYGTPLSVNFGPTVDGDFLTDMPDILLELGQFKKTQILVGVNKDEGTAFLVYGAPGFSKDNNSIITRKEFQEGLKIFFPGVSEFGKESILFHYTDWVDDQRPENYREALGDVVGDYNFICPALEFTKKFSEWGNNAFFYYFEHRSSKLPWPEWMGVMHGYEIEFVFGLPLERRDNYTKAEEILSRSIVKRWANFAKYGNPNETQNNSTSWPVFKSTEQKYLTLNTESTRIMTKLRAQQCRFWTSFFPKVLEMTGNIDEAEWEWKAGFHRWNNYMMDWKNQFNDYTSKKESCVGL
Outline: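 Human serum BChE was dissolved in 0.1% gelatine. The final mix held 0.1 M phosphate pH 8.0, DTNB, 0.02 unit/mL enzyme and butyrylthiocholine iodide. Five inhibitor concentrations spanning 20–80% inhibition were preincubated with enzyme for 20 min at 37 °C, then substrate was added. Rate was read at 412 nm over 5 min against an enzyme-free blank. Each point was run in triplicate, and IC50 was read graphically from log concentration–% inhibition curves.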

[20] = biological target: T1, Acetylcholinesterase; assay: Competitive inhibition of electric eel AChE using acetylthiocholine iodide as substrate by Lineweaver-Burk plot analysis
Outline: (§4)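 Ellman assay in phosphate buffer pH 8 with a fixed amount of cholinesterase. Thiocholine substrate was varied from below to above, but near, Km, with or without inhibitor. Inhibition type was assigned from Lineweaver–Burk plots.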

[21] = Selectivity ratio of IC50 for human serum BChE to IC50 for electric eel AChE
Outline: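 Ratio of IC50 (BChE) to IC50 (AChE). Both came from Ellman assays at 0.1 M phosphate pH 8.0 and 0.02 unit/mL enzyme: AChE (stock in phosphate buffer) with acetylthiocholine, human serum BChE (stock in 0.1% gelatine) with butyrylthiocholine.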

[22] = biological target: T2, Cholinesterase; assay: Competitive inhibition of human serum BChE using butyrylthiocholine iodide as substrate by Lineweaver-Burk plot analysis; outline: as §4
[23] = biological target: T2, Cholinesterase; assay: Non competitive inhibition of human serum BChE using butyrylthiocholine iodide as substrate by Lineweaver-Burk plot analysis; outline: as §4

Row | Compound | Activity [1] [mol/min] | IC50 ([2]; read-out: IC50) [µM] | Activity [3] | Activity [4] [mol/min] | Activity [5] [mol/min] | Activity [6] [mol/min] | Activity [7] | Time [8] [s] | Time [9] [s] | Time [10] [s] | Time [11] [s] | Time [12] [s] | Time [13] [s] | Activity [14] | Time [15] [s] | Time [16] [s] | Activity [17] [mol/min] | Activity [18] [mol/min] | IC50 [19] [µM] | Ki [20] [µM] | further results
1 | NNC(=O)Nc1ccncc1 | 43.67 | 211 | Dose-dependent effect | 44.5 | 37.47 | 37.17 | Non-toxic | 59.33 | 65 | 64 | 60.5 | 78 | 69.83 | Non-toxic | 71.83 | 75.5 | 42.17 | 42.33 | > 1000 |  | 
2 | NC(=O)Nc1ccncc1 | 44.17 | 274 | Dose-dependent effect | 44.5 | 37.5 | 37.33 | Non-toxic | 60.17 | 66.2 | 65.12 | 61.25 | 80.83 | 73 | Non-toxic | 75 | 77.83 | 42.5 | 43 | > 1000 |  | 
3 | O=C(N/N=C/c1ccccc1)Nc1ccncc1 | 41 | 82.3 | Dose-dependent effect | 42.33 | 36.5 | 35.83 | Non-toxic | 51 | 59.17 | 58.33 | 53.33 | 74.17 | 66.17 | Non-toxic | 69.33 | 70.33 | 40.5 | 42.03 | 845 | 88.6 | Ratio IC50 [21]: 10.3; Ki [22]: 685 µM
4 | COc1ccc(/C=N/NC(=O)Nc2ccncc2)cc1OC | 35.83 | 12.7 | Dose-dependent effect | 38.17 | 35.33 | 33.17 | Non-toxic | 40.5 | 52.17 | 49.33 | 44.5 | 67.17 | 57.17 | Non-toxic | 62.17 | 64.83 | 35.17 | 36.87 | 426 | 10.3 | Ratio IC50 [21]: 33.6; Ki [22]: 283 µM
5 | COc1cc2c(cc1OC)C(=O)C(CC1CCN(Cc3ccccc3)CC1)C2 (stereo not drawn) [DONEPEZIL] | 30.86 |  | Dose-dependent effect | 32.38 | 28.54 | 26.82 |  | 37.67 | 45.14 | 43.17 | 39.1 | 64.2 | 53.86 |  | 55.42 | 61.25 | 28.24 | 31.25 |  |  | 
6 | COc1cc(/C=N/NC(=O)Nc2ccncc2)ccc1O | 36.83 | 18.7 | Dose-dependent effect | 39.5 | 35.83 | 33.67 | Non-toxic | 40.5 | 52 | 49.67 | 46.17 | 68.17 | 57.87 | Non-toxic | 64.5 | 65 | 35.5 | 36.62 | 528 | 20.5 | IC50 ([2]; read-out: pIC50 (converted)): 19.1 µM; Ratio IC50 [21]: 28.2; Ki [23]: 446 µM
7 | O=C(N/N=C/c1ccccc1O)Nc1ccncc1 | 36.83 | 32.5 | Dose-dependent effect | 39.17 | 36.33 | 34.67 | Non-toxic | 48.15 | 55.21 | 54.19 | 49.12 | 70.17 | 63.67 | Non-toxic | 65 | 67.33 | 37.5 | 39.33 | 246 | 25.6 | IC50 ([2]; read-out: pIC50 (converted)): 33.1 µM; Ratio IC50 [21]: 7.56; Ki [23]: 212 µM
8 | COc1ccc(/C=N/NC(=O)Nc2ccncc2)cc1 | 37.5 | 48.3 | Dose-dependent effect | 40.33 | 35.17 | 36.83 | Non-toxic | 48.67 | 56.17 | 56.33 | 50.5 | 70.17 | 63.33 | Non-toxic | 65.83 | 67.83 | 37.83 | 39.5 | 786 | 35.5 | IC50 ([2]; read-out: pIC50 (converted)): 49 µM; Ratio IC50 [21]: 16.3; Ki [22]: 624 µM
9 | O=C(N/N=C/c1ccc(O)cc1O)Nc1ccncc1 | 35.03 | 4.26 | Dose-dependent effect | 37.5 | 34.83 | 32.5 | Non-toxic | 40.33 | 51 | 49.17 | 42.5 | 65.57 | 57.67 | Non-toxic | 61.83 | 65.17 | 34.83 | 36.17 | 58.2 | 3.56 | Ratio IC50 [21]: 13.7; Ki [23]: 72.7 µM
